Laboratory results reported in ChEMBL document CHEMBL1157301, “N-Methyl-4-hydroxy-2-pyridinone analogues from Fusarium oxysporum” (J Nat Prod, 2006).
Converted amounts (≈) assume the structure as drawn. The source made the active and inactive calls. No cut-off for these calls is given here.

Assays:
Type in all cases: functional, organism-based
[1] = tested on: Candida albicans; assay: Antifungal activity against Candida albicans ATCC 90028 at 37 degC after 18 to 24 hrs
[2] = tested on: Mycobacterium intracellulare; assay: Antimycobacterial activity against Mycobacterium intracellular ATCC 23068 at 37 degC after 68 to 72 hrs
Summary of the method: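 Modified Franzblau microdilution. Samples in DMSO, serially diluted in 20% DMSO/saline, tested in duplicate. Inoculum in Middlebrook 7H9 broth with OADC and 5% Alamar Blue, pH 7.3. Incubated at 37 °C, 10% CO2, 68–72 h. Fluorescence read at 544ex/590em before and after incubation. IC50 from percent growth versus concentration; MIC is the lowest concentration with no detectable growth. Ciprofloxacin control.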

[3] = tested on: Aspergillus fumigatus; assay: Antifungal activity against Aspergillus fumigatus ATCC 90906 at 30 degC after 68 to 72 hrs
[4] = tested on: Fusarium verticillioides; assay: Antifungal activity against Fusarium verticillioides up to 1 mg/mL by disk assay
Summary of the method: (§1)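 Disk diffusion assay run as described by Alam et al., with captan as positive control; compounds tested up to 1mg/mL.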

[5] = tested on: Aspergillus flavus; assay: Antifungal activity against Aspergillus flavus up to 1 mg/mL by disk assay; summary of the method: as §1
[6] = tested on: Candida albicans; assay: Antifungal activity against Candida albicans ATCC 90028 up to 50 ug/mL after 18 to 24 hrs at 37 degC
[7] = tested on: Cryptococcus neoformans; assay: Antifungal activity against Cryptococcus neoformans ATCC 90113 at 30 degC after 68 to 72 hrs

| Structure (SMILES) | IC50 [3] | Activity [4] | Activity [5] | Activity [3] | Activity [1] | Activity [2] | Activity [7] | further results |
| --- | --- | --- | --- | --- | --- | --- | --- | --- |
| COC[C@H]1OC(=O)c2coc3c2[C@@]1(C)C1=C(C3=O)[C@@H]2CCC(=O)[C@@]2(C)C[C@H]1OC(C)=O [WORTMANNIN] | – | – | – | – | – | – | – | IC50 [1]: 0.25 µg/mL (≈ 0.584 µM); MIC [1]: 0.78 µg/mL (≈ 1.82 µM) |
| O=C(O)c1cn(C2CC2)c2cc(N3CCNCC3)c(F)cc2c1=O [CIPROFLOXACIN] | – | – | – | – | – | – | – | MIC [2]: 0.63 µg/mL (≈ 1.9 µM) |
| CCC(C)CC(C)/C=C(\C)[C@@H]1O[C@H](c2c(O)c([C@@]3(O)CCC(=O)C[C@H]3O)cn(C)c2=O)CC[C@H]1C (stereo not given in full) | 35 µg/mL (≈ 71.5 µM) | inactive | inactive | – | – | – | – | – |
| C[C@@H]1[C@H](O)[C@@H](C)/C=C/C=C/C=C/C=C/C=C/C=C/C=C/[C@H](O[C@@H]2O[C@H](C)[C@@H](O)[C@H](N)[C@@H]2O)C[C@@H]2O[C@](O)(C[C@@H](O)C[C@@H](O)[C@H](O)CC[C@@H](O)C[C@@H](O)CC(=O)O[C@H]1C)C[C@H](O)[C@H]2C(=O)O [AMPHOTERICIN B] | 0.91 µg/mL (≈ 0.985 µM) | – | – | – | – | – | – | – |
| CCC(C)CC(C)/C=C(\C)C1OC(c2c(O)c([C@]3(O)CCC(=O)C[C@@H]3O)cn(C)c2=O)CC[C@@H]1C (stereo not given in full) | 2 µg/mL (≈ 4.08 µM) | inactive | inactive | – | – | – | – | Activity [6]: inactive; IC50 [7]: 35 µg/mL (≈ 71.5 µM) |
| CCC(C)CC(C)/C=C(\C)[C@@H]1O[C@H](c2c(O)c(-c3ccc(O)cc3)cn(C)c2=O)CC[C@H]1C (stereo not given in full) | – | inactive | inactive | inactive | inactive | inactive | inactive | – |
| CC[C@H](C)[C@H]1C(=O)O[C@H](C(C)C)C(=O)N(C)[C@@H](C(C)C)C(=O)O[C@H](C(C)C)C(=O)N(C)[C@@H](C(C)C)C(=O)O[C@H](C(C)C)C(=O)N1C [ENNIATIN B1] | – | – | – | – | – | – | – | IC50 [1]: 2 µg/mL (≈ 3.06 µM); MIC [1]: 6.25 µg/mL (≈ 9.56 µM); IC50 [2]: 15 µg/mL (≈ 22.9 µM); IC50 [7]: 9 µg/mL (≈ 13.8 µM); MIC [7]: 25 µg/mL (≈ 38.2 µM) |
| CCC(C)CC(C)/C=C(\C)[C@@H]1O[C@H](c2c(O)c([C@@]3(O)CCC(OC)(OC)C[C@@H]3O)cn(C)c2=O)CC[C@H]1C (stereo not given in full) | – | inactive | inactive | inactive | inactive | inactive | inactive | – |
| CCC(C)CC(C)/C=C(\C)[C@@H]1O[C@H](c2c(O)c(-c3ccc(O)cc3)c[nH]c2=O)CC[C@H]1C (stereo not given in full) | – | inactive | inactive | inactive | inactive | inactive | inactive | – |
